Columns and labels:
Mu-type opioid receptor [1] = target: Mu-type opioid receptor (Cavia porcellus, UniProt P97266); assay: Compound was evaluated for the agonistic activity against Opioid receptor mu 1 in guinea pig ileum.; assay type: functional, tissue-based
Procedure, shortened: (§1)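 Isolated organs (guinea pig ileum myenteric plexus-longitudinal muscle, hamster vas deferens, rabbit vas deferens) were electrically stimulated, and inhibition of the evoked twitch contractions was recorded. The bath held a peptidase inhibitor mixture. Peptides were tested up to 10 μM.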

Cavia porcellus [2] = organism: Cavia porcellus; assay: The compound was evaluated for the antagonistic activity against DAGO (mu-receptor) in guinea pig ileum.; assay type: functional
[3] = system: Delta-type opioid receptor; assay: Receptor selectivity index is the ratio of the apparent KI at delta opioid receptor over the apparent KI at the highest affinity site
Procedure, shortened: (§2)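 RSI is the apparent KI at the given site divided by the apparent KI at the highest-affinity site. KI values come from [3H]DAGO (μ) and [3H]DSLET (δ) binding in rat brain membranes and [3H]bremazocine (κ) binding in guinea pig cerebellum membranes, all at 25 °C with peptidase inhibitors.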

[4] = target: Delta-type opioid receptor (Rattus norvegicus, UniProt P33533); assay: Compound was evaluated for the inhibition of [3H]DSLET([[3H]D-Ser2,Leu5,Thr6]enkephalin binding to Opioid receptor delta 1 in rat brain homogenates.; assay type: tissue-based
Delta-type opioid receptor (Rattus norvegicus, UniProt P33533), sequence (P33533 whole entry): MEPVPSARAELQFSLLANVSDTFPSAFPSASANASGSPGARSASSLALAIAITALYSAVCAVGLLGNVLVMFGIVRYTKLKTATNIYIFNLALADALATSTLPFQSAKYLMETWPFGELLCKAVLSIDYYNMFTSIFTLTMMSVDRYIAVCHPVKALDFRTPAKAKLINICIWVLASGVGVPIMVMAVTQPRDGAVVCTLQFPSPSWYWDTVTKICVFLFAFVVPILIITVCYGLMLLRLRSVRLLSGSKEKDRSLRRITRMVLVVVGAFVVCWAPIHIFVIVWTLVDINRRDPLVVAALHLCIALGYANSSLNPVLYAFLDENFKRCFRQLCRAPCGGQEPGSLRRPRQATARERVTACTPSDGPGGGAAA

[5] = target: Kappa-type opioid receptor (Cavia porcellus) (UniProt P41144); assay: Hill coefficient value was measured against Opioid receptor kappa 1 in guinea pig cerebellum membrane homogenates; assay type: cell membranes
Kappa-type opioid receptor (Cavia porcellus), sequence (P41144 whole entry): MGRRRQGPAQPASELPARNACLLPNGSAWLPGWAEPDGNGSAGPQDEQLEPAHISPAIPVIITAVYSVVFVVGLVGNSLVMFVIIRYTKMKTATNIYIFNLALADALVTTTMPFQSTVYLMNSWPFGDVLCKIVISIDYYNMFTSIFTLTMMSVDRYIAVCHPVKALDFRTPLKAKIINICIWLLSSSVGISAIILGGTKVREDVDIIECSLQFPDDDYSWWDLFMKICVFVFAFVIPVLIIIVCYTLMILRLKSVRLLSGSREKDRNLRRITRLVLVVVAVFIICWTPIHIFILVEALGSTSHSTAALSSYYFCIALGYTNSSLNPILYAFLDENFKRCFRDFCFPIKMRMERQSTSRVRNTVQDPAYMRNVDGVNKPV

Oryctolagus cuniculus = organism: Oryctolagus cuniculus; assay: The compound was evaluated for the antagonistic activity in rabbit vas deferens; assay type: functional
Procedure, shortened: (§3)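 Isolated electrically stimulated organ (guinea pig ileum myenteric plexus-longitudinal muscle; rabbit vas deferens), run with a peptidase-inhibitor mixture, twitch contractions recorded. In the antagonism test, the peptide concentration was set to depress the twitch by 20-40%. Analogue tested up to 10 μM. Ke is the concentration reducing the effect of a double dynorphin A dose to that of a single dose. Mean ± SEM of at least four independent measurements.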

[6] = target: T1, Kappa-type opioid receptor (Homo sapiens, UniProt P41145); assay: Compound was evaluated for the agonistic activity against Opioid receptor kappa 1 in rabbit vas deferens.; assay type: functional, Oryctolagus cuniculus; details: target entry is the homologue from another species; procedure, shortened: as §1
T1 sequence (P41145 whole entry): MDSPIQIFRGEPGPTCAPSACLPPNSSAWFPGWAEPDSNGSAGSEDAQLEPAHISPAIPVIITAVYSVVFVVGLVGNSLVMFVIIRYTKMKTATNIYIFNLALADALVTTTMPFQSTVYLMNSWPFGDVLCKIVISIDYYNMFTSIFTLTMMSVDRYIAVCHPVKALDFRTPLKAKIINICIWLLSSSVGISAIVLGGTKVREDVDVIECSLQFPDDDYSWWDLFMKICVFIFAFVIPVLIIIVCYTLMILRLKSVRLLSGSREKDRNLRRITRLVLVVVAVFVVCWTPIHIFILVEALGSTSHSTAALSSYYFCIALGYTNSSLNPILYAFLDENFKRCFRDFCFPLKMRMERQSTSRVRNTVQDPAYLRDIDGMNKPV

[7] = target: Kappa-type opioid receptor (Cavia porcellus, UniProt P41144); assay: Compound was evaluated for the inhibition of [3H]bremazocine binding to Opioid receptor kappa 1 in guinea pig cerebellum membrane homogenates.; assay type: cell membranes
Kappa-type opioid receptor (Cavia porcellus, UniProt P41144), sequence (P41144 whole entry): as the sequence (P41144 whole entry) above
Procedure, shortened: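 Guinea pig cerebellum crude membranes were incubated with [3H]bremazocine (0.5 nM) at 25 °C for 60 min with peptidase inhibitors. Values are the mean ± SEM of at least three independent observations.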

[8] = target: T1, Kappa-type opioid receptor; assay: Receptor selectivity index is the ratio of the apparent KI at kappa opioid receptor over the apparent KI at the highest affinity site; procedure, shortened: as §2
[9] = target: Mu-type opioid receptor (Rattus norvegicus) (UniProt P33535); assay: Hill coefficient value was measured against mu sites in rat brain homogenates; assay type: tissue-based
Mu-type opioid receptor (Rattus norvegicus), sequence (P33535 whole entry): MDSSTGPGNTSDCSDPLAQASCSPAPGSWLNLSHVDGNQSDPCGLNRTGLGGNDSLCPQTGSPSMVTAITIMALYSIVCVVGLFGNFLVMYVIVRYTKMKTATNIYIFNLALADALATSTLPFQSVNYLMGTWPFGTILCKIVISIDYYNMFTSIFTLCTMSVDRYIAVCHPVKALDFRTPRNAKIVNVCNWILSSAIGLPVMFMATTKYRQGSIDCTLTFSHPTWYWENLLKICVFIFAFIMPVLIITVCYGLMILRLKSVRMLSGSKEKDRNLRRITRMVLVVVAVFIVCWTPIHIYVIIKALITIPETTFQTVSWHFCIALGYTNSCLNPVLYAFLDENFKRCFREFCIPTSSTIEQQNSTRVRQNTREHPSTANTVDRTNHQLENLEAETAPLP

Mu-type opioid receptor [10] = target: Mu-type opioid receptor (Rattus norvegicus, UniProt P33535); assay: Compound was evaluated for the inhibition of [3H]DAGO([[3H]D-Ala,MePhe4,Glyol5]enkephalin) binding to mu sites in rat brain homogenates.; assay type: tissue-based
Mu-type opioid receptor (Rattus norvegicus, UniProt P33535), sequence (P33535 whole entry): as above

[11] = target: Delta-type opioid receptor (Rattus norvegicus) (UniProt P33533); assay: Hill coefficient value was measured against delta sites in rat brain homogenates; assay type: tissue-based
Delta-type opioid receptor (Rattus norvegicus), sequence (P33533 whole entry): as the sequence (P33533 whole entry) above

Cavia porcellus [12] = organism: Cavia porcellus; assay: The compound was evaluated for the antagonistic activity against dynorphin A in guinea pig ileum; assay type: functional; procedure, shortened: as §3
Cricetinae gen. sp. = assay: The compound was evaluated for the antagonistic activity in hamster vas deferens; assay type: functional, Cricetulus griseus
Procedure, shortened: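 Agonist concentration chosen to depress twitch height by 20-40%. Ke is the peptide concentration that reduces the effect of a double agonist dose to that of a single dose. Peptide tested up to 10 μM. At least four independent measurements.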

Mu-type opioid receptor (Cavia porcellus, UniProt P97266), sequence (P97266 whole entry): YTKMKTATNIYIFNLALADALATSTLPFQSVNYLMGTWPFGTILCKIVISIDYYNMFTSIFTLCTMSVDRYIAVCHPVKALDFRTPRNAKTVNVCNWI

| Compound | IC50 (Mu-type opioid receptor [1]) | Ke (Cavia porcellus [2]) | Ratio [3] | Ki [4] | Hill coefficient [5] | Ke (Oryctolagus cuniculus) | IC50 [6] | Ki [7] | Ratio [8] | Hill coefficient [9] | Ki (Mu-type opioid receptor [10]) | Hill coefficient [11] | Ke (Cavia porcellus [12]) | Ke (Cricetinae gen. sp.) |
| --- | --- | --- | --- | --- | --- | --- | --- | --- | --- | --- | --- | --- | --- | --- |
| NCCCC[C@H](NC(=O)[C@H]1CCCN1C(=O)[C@H](CCCN=C(N)N)NC(=O)[C@@H](Cc1c[nH]c2ccccc12)NC(=O)[C@H](CCCN=C(N)N)NC(=O)[C@H](CCCN=C(N)N)NC(=O)[C@@H](Cc1c[nH]c2ccccc12)NC(=O)[C@H](Cc1ccccc1)NC(=O)CNC(=O)CNC(=O)[C@@H](N)Cc1ccc(O)cc1)C(=O)O | 69 nM | 13.9 nM | 15 | 303 nM | 0.96 | 199 nM | > 10000 nM | 20.6 nM | 1 | 1.23 | 20.3 nM | 0.9 |  |  |
| CC(C)C[C@H](NC(=O)[C@@H](Cc1c[nH]c2ccccc12)NC(=O)CNC(=O)[C@@H](Cc1c[nH]c2ccccc12)NC(=O)[C@@H](N)Cc1ccc(O)cc1)C(=O)N[C@@H](CCCN=C(N)N)C(=O)N[C@@H](CCCN=C(N)N)C(=O)N[C@H](Cc1c[nH]c2ccccc12)C(=O)N[C@@H](CCCN=C(N)N)C(=O)N1CCC[C@@H]1C(=O)N[C@@H](CCCCN)C(=O)O | > 10000 nM | 83 nM | 5.6 | 134 nM | 0.85 | 293 nM | > 10000 nM | 23.8 nM | 1 | 0.89 | 51.5 nM | 0.86 | 61 nM |  |
| CC[C@H](C)[C@H](NC(=O)[C@H](CCCN=C(N)N)NC(=O)[C@H](CCCN=C(N)N)NC(=O)[C@H](CC(C)C)NC(=O)[C@H](Cc1ccccc1)NC(=O)CNC(=O)CNC(=O)[C@@H](N)Cc1ccc(O)cc1)C(=O)N[C@@H](CCCN=C(N)N)C(=O)N1CCC[C@@H]1C(=O)N[C@@H](CCCCN)C(=O)O |  |  |  |  |  |  | 12.1 nM |  |  |  |  |  |  |  |
| CC[C@H](C)[C@H](NC(=O)[C@H](CCCNC(=N)N)NC(=O)[C@H](CCCNC(=N)N)NC(=O)[C@H](CC(C)C)NC(=O)[C@H](Cc1ccccc1)NC(=O)CNC(=O)CNC(=O)[C@@H](N)Cc1ccc(O)cc1)C(=O)N[C@@H](CCCNC(=N)N)C(=O)N1CCC[C@H]1C(=O)N[C@@H](CCCCN)C(=O)N[C@@H](CC(C)C)C(=O)N[C@@H](CCCCN)C(=O)N[C@@H](Cc1c[nH]c2ccccc12)C(=O)N[C@@H](CC(=O)O)C(=O)N[C@@H](CC(N)=O)C(=O)N[C@@H](CCC(N)=O)C(=O)O |  |  |  |  |  |  |  | 0.23 nM |  |  |  |  |  |  |
| CC(C)C[C@H](NC(=O)[C@H](Cc1ccccc1)NC(=O)CNC(=O)CNC(=O)[C@@H](N)Cc1ccc(O)cc1)C(=O)N[C@@H](CCCN=C(N)N)C(=O)N[C@@H](CCCN=C(N)N)C(=O)N[C@H](Cc1c[nH]c2ccccc12)C(=O)N[C@@H](CCCN=C(N)N)C(=O)N1CCC[C@@H]1C(=O)N[C@@H](CCCCN)C(=O)O | 2.84 nM |  | 110 | 5.43 nM | 1 |  | 12.8 nM | 0.049 nM | 1 | 0.86 | 0.58 nM | 0.98 |  |  |
| CC[C@H](C)[C@H](NC(=O)[C@H](CCCNC(=N)N)NC(=O)[C@H](CCCNC(=N)N)NC(=O)[C@H](CC(C)C)NC(=O)[C@H](Cc1ccccc1)NC(=O)CNC(=O)CNC(=O)[C@@H](N)Cc1ccc(O)cc1)C(=O)N[C@@H](CCCNC(=N)N)C(=O)N1CCC[C@H]1C(=O)N[C@@H](CCCCN)C(=O)O [DYNORPHIN A (1-11)] |  |  |  |  |  |  | 13.1 nM |  |  |  |  |  |  |  |
| CC(C)C[C@H](NC(=O)[C@@H](Cc1c[nH]c2ccccc12)NC(=O)CNC(=O)CNC(=O)[C@@H](N)Cc1ccc(O)cc1)C(=O)N[C@@H](CCCN=C(N)N)C(=O)N[C@@H](CCCN=C(N)N)C(=O)N[C@H](Cc1c[nH]c2ccccc12)C(=O)N[C@@H](CCCN=C(N)N)C(=O)N1CCC[C@@H]1C(=O)N[C@@H](CCCCN)C(=O)O | > 10000 nM | 249 nM | 8.6 | 631 nM | 0.85 | 1432 nM | > 10000 nM | 73 nM | 1 | 1.06 | 142 nM | 0.92 | 606 nM |  |
| CC[C@H](C)[C@H](NC(=O)[C@H](CCCN=C(N)N)NC(=O)[C@H](CCCN=C(N)N)NC(=O)[C@H](CC(C)C)NC(=O)[C@H](Cc1ccccc1)NC(=O)CNC(=O)CNC(=O)[C@@H](N)Cc1ccc(O)cc1)C(=O)N[C@@H](CCCN=C(N)N)C(=O)N1CCC[C@H]1C(=O)N[C@@H](CCCCN)C(=O)N[C@@H](CC(C)C)C(=O)N[C@@H](CCCCN)C(=O)N[C@@H](Cc1c[nH]c2ccccc12)C(=O)N[C@@H](CC(=O)O)C(=O)N[C@@H](CC(N)=O)C(=O)N[C@@H](CCC(=O)O)C(=O)O |  |  |  |  | 0.79 |  |  |  |  |  |  |  |  |  |
| CC(C)C[C@H](NC(=O)[C@H](Cc1ccccc1)NC(=O)CNC(=O)[C@@H](Cc1c[nH]c2ccccc12)NC(=O)[C@@H](N)Cc1ccc(O)cc1)C(=O)N[C@@H](CCCN=C(N)N)C(=O)N[C@@H](CCCN=C(N)N)C(=O)N[C@H](Cc1c[nH]c2ccccc12)C(=O)N[C@@H](CCCN=C(N)N)C(=O)N1CCC[C@@H]1C(=O)N[C@@H](CCCCN)C(=O)O | 8890 nM |  | 5.5 | 561 nM | 0.83 | 433 nM | > 10000 nM | 153 nM | 1.5 | 1.15 | 103 nM | 0.72 | 206 nM |  |
| CC(C)C[C@H](NC(=O)[C@H](Cc1ccccc1)NC(=O)[C@@H](Cc1c[nH]c2ccccc12)NC(=O)CNC(=O)[C@@H](N)Cc1ccc(O)cc1)C(=O)N[C@@H](CCCN=C(N)N)C(=O)N[C@@H](CCCN=C(N)N)C(=O)N[C@H](Cc1c[nH]c2ccccc12)C(=O)N[C@@H](CCCN=C(N)N)C(=O)N1CCC[C@@H]1C(=O)N[C@@H](CCCCN)C(=O)O | 222 nM | 40.5 nM | 53 | 1040 nM | 1.03 | 1127 nM | > 10000 nM | 19.6 nM | 1 | 1.31 | 327 nM | 1.07 | 10.3 nM | 1127 nM |

Reference: ChEMBL document CHEMBL1123230, “Synthesis and biological activities of dynorphin A analogues with opioid antagonist properties” (J Med Chem, 1986)
